ERAP1 inh: blocks human ERAP1 aminopeptidase activity | recombinant ERAP1, Leu-AMC fluorescence, 60 min | inhibition, % at 10.7 µM | actives 0.15% (n = 340,000) | AID 652197;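 active means mean replicate inhibition of at least 30%, or all replicates individually reaching that 30% level; inactive means mean below 30% and not every replicate reaching it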;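 further: 0% = neutral control wells and 100% = L-leucinethiol positive control wells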
S100A4 inh HTS: S100A4-myosin IIA interaction inhibition | actives 0.14% (n = 360,000) | inhibition, % at 10.7 µM | S100A4/TAMRA-MyoIIA peptide fluorescence polarization;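 active means mean inhibition of at least 70% across replicates, with every replicate also reaching that level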
Target sequence (P26447 whole entry, looked up): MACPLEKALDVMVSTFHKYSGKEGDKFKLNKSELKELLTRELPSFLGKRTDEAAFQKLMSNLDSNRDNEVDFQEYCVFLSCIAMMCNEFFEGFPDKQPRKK
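Material: S100A4 monomer protein | Medium: HEPES pH 7.2 with CaCl2, KCl, NaCl, DTT, Triton | Reagent: Labelled myosin peptide probe, 5 nM | Doses: One dose per compound | Times: 5 min incubation before reading | Benchmarks: Neutral control DMSO, positive control TFP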
DENV2 CPE: inhibitors of DENV2 cytopathic effect | CPE inhibition, % at 9.99 µM | actives 1.7% (n = 350,000) | DENV2-infected cells, cytopathic effect rescue, plate reader; in the data active means CPE inhibition above about 20%, passing the limit was not always enough; tested in BHK-21 cells;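 further: 0% = median of neutral control wells and 100% = median of positive control wells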
CAL PDZ FP-1: inhibitors of human CAL PDZ peptide binding; purified CAL PDZ, TMR-peptide fluorescence polarization, 1 h; Q9HD26; inhibition, % at 20 µM; AID 504414; actives 0.02% (n = 330,000);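 active means highest replicate inhibition of at least 40%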;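 further: plate controls were DMSO neutral control wells for no effect and unlabeled competitor peptide control wells for full effect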
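material = purified tagged CAL PDZ domain construct (CerCALP) | buffer or medium = sodium phosphate/NaCl buffer pH 7.4 with TCEP, IgG, Thesit | reagent = TMR-labelled reporter peptide T*-PRC34 bound in PDZ groove | incubation = 1 h room-temperature incubation prior to read | measured by = fluorescence polarization (mP) | evaluation = percent inhibition from loss of millipolarization | control set = unlabelled peptide and DMSO controls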
SIRT5 inh: inhibitors of human sirtuin-5 desuccinylase; Purified SirT5, succinyl-peptide AMC, trypsin-coupled fluorescence; inhibition, % at 15 µM; actives 1.1% (n = 330,000); AID 652115; in the data active means inhibition above about 15%
Target sequence (Q9NXA8 whole entry, looked up): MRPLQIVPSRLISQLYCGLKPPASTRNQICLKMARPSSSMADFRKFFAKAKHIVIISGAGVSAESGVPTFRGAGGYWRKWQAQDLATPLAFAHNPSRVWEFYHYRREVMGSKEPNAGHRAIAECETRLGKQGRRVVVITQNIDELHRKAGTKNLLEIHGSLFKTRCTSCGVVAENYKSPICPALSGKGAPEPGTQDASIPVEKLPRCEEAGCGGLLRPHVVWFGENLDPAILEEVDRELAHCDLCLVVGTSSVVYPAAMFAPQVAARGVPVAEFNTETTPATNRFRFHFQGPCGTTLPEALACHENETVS
CAL PDZ FP-2: CAL PDZ (human) peptide binding inhibition | purified CAL PDZ, TMR-peptide fluorescence polarization, 1 h | inhibition, % at 24.9 µM | AID 602252 | actives 0.92% (n = 300,000) | Q9HD26;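 active means mean inhibition of at least 30% with at least half of replicates also reaching 30%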;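 further: 0% = DMSO neutral control and 100% = excess unlabeled competitor peptide PRC23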
Starred values were filed as active, the others as inactive; ? = inconclusive; . = no result shown; + = active, no number; ! = a repeat was not active. Shown are actives, neighbours in structure and some others; about 2.9% of the full set was active somewhere.

SMILES	ERAP1 inh	S100A4 inh HTS	DENV2 CPE	CAL PDZ FP-1	SIRT5 inh	CAL PDZ FP-2
Cc1cc([N+](=O)[O-])nn1CC(=O)NCc1ccc(Cl)cc1	7	6	-5	-1	1	-3
C[C@H]1CCCCO[C@@H](CN(C)C(=O)c2ccncc2)[C@@H](C)CN([C@@H](C)CO)C(=O)c2cc(NC(=O)c3ccncc3)ccc2O1	-1	8	1	.	-1	.
CC=Cc1ccc2n(c1=O)C[C@@H]1[C@@H](CO)[C@H](C(=O)NCCc3ccccc3)N(C(=O)CC)[C@H]21 (mixture of isomers)	0	5	2	.	-9	.
CO[C@H]1CN(C)C(=O)c2cc(NS(=O)(=O)CC(F)(F)F)ccc2OC[C@H](C)N(Cc2cccnc2)C[C@@H]1C	0	-6	37*	.	.	.
CC(C)c1ccc(NC(=O)c2cc(Br)ccc2Br)cc1	0	-2	-8	0	-5	37*
COc1ccc(C#Cc2ccc([C@@H]3[C@H](CO)N4C(=O)CN(C(=O)c5ccncc5)C[C@@H]34)cc2)cc1	2	11	-5	.	5	.
C[C@@H]1CCCCO[C@H](CN(C)Cc2ccc(C(F)(F)F)cc2)[C@@H](C)CN([C@@H](C)CO)C(=O)c2cc(NS(=O)(=O)c3ccc(Cl)cc3)ccc2O1	1	8	3	.	15	.
COC(=O)C[C@@H]1CC[C@@H]2[C@H](COc3ccc(NS(C)(=O)=O)cc3C(=O)N2C)O1	.	.	-2	.	.	.
CCCNC(=O)N1CC2(CCN(S(=O)(=O)CC)CC2)c2c(n(C)c3cc(OC)ccc23)[C@H]1CO	.	.	-6	.	.	.
COCCN(C(=O)COC(=O)/C=C/c1ccc2ccccc2n1)c1c(N)n(Cc2ccccc2)c(=O)[nH]c1=O	-2	-1	3	-4	-2	43*
O=C(Nc1cc(F)ccc1F)N1CC(=O)N2[C@H](CO)[C@@H](c3ccc(C#CC4CCCCC4)cc3)[C@@H]2C1	-2	3	-9	.	18*	.
CN(C)S(=O)(=O)Oc1ccsc1C(=O)Nc1ccccc1Cl	.	.	.	-1	.	-1
COc1ccc(N/N=C(\C#N)C(=N)N2CCCCC2)cc1	.	-4	-2	-1	0	49*
COc1ccc(C2NCCc3cc(OC)c(OC)cc32)cc1OC (centres undefined)	.	.	.	1	.	60*
CCOC(=O)C1=CN(Cc2cccc(I)c2)S(=O)(=O)N(C)C1C (centres undefined)	1	-2	-14	0	-7	-2
O=S(=O)(c1cccs1)N1CCCCN2[C@H](CO)[C@H](c3ccc(C4=CCCCC4)cc3)[C@@H]2C1	3	11	-8	.	18*	.
CC(=O)NC(=S)Nc1ccc(N2CCOCC2)c(S(=O)(=O)Nc2cc(Cl)ccc2Cl)c1	-1	-18	8	-1	4	64*
CO[C@@H]1CN(C)C(=O)c2ccc(NC(=O)c3ccc(F)cc3)cc2OC[C@H](C)N(C(=O)CC2CC2)C[C@H]1C	3	117*	0	.	1	.
O=C(Cc1cccc(NC(=O)C2CCCN(C(=O)C3CC3)C2)c1)Nc1cccc(C(=O)N2CCCCC2)c1 (centres undefined)	5	14	59*	2	0	-7
CCc1ccc(-c2nc(CSCC(=O)N3CCN(c4ncccn4)CC3)c(C)o2)cc1	2	12	87*	0	4	.
CC(C)NC(=O)N(C)C[C@@H]1Oc2ccc(NS(=O)(=O)c3cccs3)cc2CC(=O)N([C@H](C)CO)C[C@H]1C	3	2	-3	.	0	.
O=C(c1cccc(F)c1)N1CC(=O)N2[C@H](C1)[C@H](c1ccc(C3=CCCC3)cc1)[C@@H]2CO	-1	6	?	.	1	.
Cc1cccc(NCC(=O)N/N=C/c2cccc(Br)c2)c1	-1	-16	1	0	2	.
O=C(Nc1cccc(F)c1)N1[C@@H]2CNC[C@H]1C2c1ccc(-c2cccc(F)c2)cc1 (some centres undefined)	0	-21	0	.	6	.
C[C@H](CO)N1C[C@H](C)[C@@H](CN(C)C(=O)CN(C)C)Oc2cc(Br)ccc2S1(=O)=O	0	5	33*	.	-2	.
SMILES	ERAP1 inh	S100A4 inh HTS	DENV2 CPE	CAL PDZ FP-1	SIRT5 inh	CAL PDZ FP-2
C[C@@H]1CN([C@@H](C)CO)C(=O)c2cc(NS(=O)(=O)c3cccs3)ccc2O[C@@H](C)CCCCO[C@@H]1CN(C)S(=O)(=O)c1cn(C)cn1	0	-1	34*	.	-4	.
O=C(c1cc2c(c(-c3cccc(Br)c3)n1)[C@H](CCO)NC2)N1CCCCC1	1	-21	35*	.	2	.
COc1cccc(NC(=O)CN(C)C(=O)c2c(C)nn(CC(C)C)c2Cl)c1	-2	-1	-4	0	-1	-3
COc1ccc(NC(=O)N[C@@H]2CC[C@@H](CCn3cc(C4(O)CCCC4)nn3)O[C@@H]2CO)cc1	3	-4	5	.	-7	.
C/C=C/c1ccc2c(c1)O[C@@H](CN(C)Cc1ccc(F)cc1)[C@H](C)CN([C@H](C)CO)S2(=O)=O	1	-1	?	.	16*	.
Cc1nn(C)cc1NC(=O)C[C@H]1CC[C@@H]2[C@@H](COc3ccc(NC(=O)Nc4cccc(Cl)c4)cc3C(=O)N2C)O1	-3	-5	-6	.	1	.
C[C@H](NC(=O)C[C@@H]1CC[C@H]2[C@@H](COC[C@@H](O)CN2C(=O)Nc2cccc(F)c2)O1)c1ccccc1	2	8	-10	.	19*	.
COc1ccc(NC(=O)N(C)C[C@H]2OCCCC[C@H](C)Oc3ccc(NS(=O)(=O)c4cn(C)cn4)cc3C(=O)N([C@H](C)CO)C[C@@H]2C)cc1	1	3	25*!	.	0	.
Cc1ccc(NC2OC(CO)C(O)C2O)cc1[N+](=O)[O-] (centres undefined)	.	.	.	0	.	3
CCS(=O)(=O)N1CC2(CN(Cc3cccc(Cl)c3)[C@H](CO)c3c2c2ccc(OC)cc2n3C)C1	-3	0	-7	.	26*	.
CCn1nc(C(=O)OCC(=O)N(CC(C)C)c2c(N)n(Cc3ccccc3)c(=O)[nH]c2=O)c2ccccc2c1=O	-1	12	4	-2	-1	-3
O=C(NCc1ccccc1)c1cc2ccccc2oc1=O	8	-7	3	3	-4	68*
COCC(=O)Nc1ccc2c(c1)OC[C@@H](C)N(C(=O)c1ccncc1)C[C@@H](C)[C@H](OC)CN(C)C2=O	1	-19	32*	.	-4	.
COc1cccc(C#Cc2ccc([C@H]3[C@@H](CO)N4C(=O)CN(C(C)=O)C[C@H]34)cc2)c1	-2	6	10	.	-1	.
C[C@H](CO)N1C[C@H](C)[C@H](CN(C)S(C)(=O)=O)Oc2c(NC(=O)C3CCCCC3)cccc2C1=O	3	19	-6	.	3	.

Bioassay records deposited in PubChem BioAssay by Broad Institute.
